In ChEMBL document CHEMBL1926588, “Sulfur and selenium derivatives of quinazoline and pyrido[2,3-d]pyrimidine: synthesis and study of their potential cytotoxic activity in vitro” (Eur J Med Chem, 2012):

Tests used:
[1] = Cytotoxicity against human BEAS2B cells after 72 hrs by MTT assay; type: cell-based, BEAS-2B; conditions: for GI50 at 72 h: BEAS2B cells; for LC50 / TGI: beas-2b, 72 h
Summary of the method: (§1)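 MTT read-out after 72 h exposure at 37 °C in humidified 5% CO2, with five concentrations between 0.01 and 100. GI50 is 50% growth reduction versus untreated controls, TGI is complete growth inhibition, and LC50 is the concentration killing 50% of cells. Minimum three independent experiments.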

[2] = test system: MCF7; test: Cytotoxicity against human MCF7 cells after 72 hrs by MTT assay; type: functional; conditions: MCF7, 72 h; summary of the method: as §1
[3] = Cytotoxicity against human 184B5 cells after 72 hrs by MTT assay; type: cell-based; conditions: for GI50 at 72 h: 184B5 cells; for LC50 / TGI: 184b5, 72 h; summary of the method: as §1
[4] = Cytotoxicity against human HTB-54 cells after 72 hrs by MTT assay; type: functional; conditions: HTB-54, 72 h; for CC50: read-out: LC50 (the source's name); summary of the method: as §1
[5] = test system: CCRF-CEM; test: Cytotoxicity against human CCRF-CEM cells after 72 hrs by MTT assay; type: functional; conditions: for CC50: read-out: LC50 (the source's name); summary of the method: as §1
[6] = test system: HT-29; test: Cytotoxicity against human HT-29 cells after 72 hrs by MTT assay; type: functional; conditions: HT-29, 72 h; for CC50: read-out: LC50 (the source's name); summary of the method: as §1

Structure (SMILES)	GI50 at 72 h [1] [µM]	LC50 [1] [µM]	TGI [1] [µM]	GI50 [2] [µM]	LC50 [2] [µM]	TGI [2] [µM]	GI50 at 72 h [3] [µM]	LC50 [3] [µM]	TGI [3] [µM]	GI50 [4] [µM]	TGI [4] [µM]	CC50 [4] [µM]	GI50 [5] [µM]	TGI [5] [µM]	CC50 [5] [µM]	GI50 [6] [µM]	TGI [6] [µM]	CC50 [6] [µM]
CCCCC[Se]c1nc(NCc2ccc(SC)cc2)c2ccccc2n1	34.7	> 100	88.21	34.7	95.3	65	57.4	> 100	> 100	40.4	81.3	> 100	35	83.9	> 100	83.6	> 100	> 100
CSc1ccc(CNc2nc(SC)nc3ccccc23)cc1	22.7	95.93	59.11	47.3	> 100	> 100	22	> 100	> 100	7.22	44.5	89.1	> 100	> 100	> 100	34.7	> 100	> 100
CSc1nc(NCCc2ccccc2)c2ccccc2n1	41.9	> 100	94.8	80.3	> 100	> 100	8.3	88.58	46.88	50.6	> 100	> 100	32.9	72.8	> 100	29.2	87.4	> 100
CSc1nc(NCCCCCO)c2cccnc2n1	> 100	> 100	> 100	48.9	> 100	> 100	> 100	> 100	> 100	> 100	> 100	> 100	> 100	> 100	> 100	63.9	> 100	> 100
Nc1nc([SeH])nc2ncccc12	5.89	> 100	87.73	37.3	> 100	> 100	5.2	74.98	31.05	44.3	96.6	> 100	30.9	61.5	92.1	36.3	89.6	> 100
COc1ccc(CNc2nc([Se]C)nc3ccccc23)cc1	> 100	> 100	> 100	42.2	> 100	98.6	75.6	> 100	> 100	33	> 100	> 100	> 100	> 100	> 100	73.6	> 100	> 100
[SeH]c1nc(NCc2ccccc2)c2ccccc2n1	3.54	> 100	> 100	> 100	> 100	> 100	20.8	> 100	63.63	31.2	> 100	> 100	> 100	> 100	> 100	62.2	> 100	> 100
CSc1nc(NCCCCc2ccccc2)c2ccccc2n1	6.81	> 100	> 100	32	95.9	64	28.5	78.6	53.55	> 100	> 100	> 100	47	> 100	> 100	> 100	> 100	> 100
C[Se]c1nc(N)c2cccnc2n1	39.7	> 100	90.81	43	> 100	> 100	45.5	> 100	87.15	78.2	> 100	> 100	68.4	> 100	> 100	44.1	77.3	> 100
[Se]=C=NCc1ccccc1 [BENZYLISOSELENOCYANATE]	4.1	69.59	32.75	27.9	95.5	61.7	15.5	74.86	45.15	5.98	33.4	66.1	28.7	57.7	86.7	21	44.5	68.1
CSc1nc(NCCCCCO)c2ccccc2n1	39.3	> 100	99.35	62	> 100	> 100	49.9	> 100	> 100	31.4	71.4	> 100	> 100	> 100	> 100	> 100	> 100	> 100
COc1ccc(CNc2nc([SeH])nc3ccccc23)cc1	37.4	> 100	> 100	42.7	> 100	94	71.2	> 100	> 100	7.11	60.9	> 100	> 100	> 100	> 100	71.6	> 100	> 100
CCCCC[Se]c1nc(N)c2ccccc2n1	52.2	> 100	> 100	28.6	90.4	59.5	15.3	71.85	43.6	34.6	84	> 100	34.8	68	> 100	40.3	> 100	> 100
CSc1nc(NCCCc2ccccc2)c2ccccc2n1	73.4	> 100	> 100	77.2	> 100	> 100	6.77	> 100	> 100	50.6	> 100	> 100	39.5	87.8	> 100	19.6	89.5	> 100
[SeH]c1nc(NCc2ccccc2)c2cccnc2n1	8.4	> 100	> 100	0.03	> 100	> 100	3.7	> 100	9.13	> 100	> 100	> 100	30.5	68.9	> 100	6.35	33.1	> 100
